From BindingDB's records for doi:10.1021/jm970159v (National Taiwan University, 1998)

Tests used:
D(3) dopamine receptor = D(3) dopamine receptor (Homo sapiens, UniProt P35462); assay: Compound is evaluated for binding affinity towards recombinant human Dopamine receptor D3 using [3H]spiperone in CHO cells at 10 uM
Procedure, shortened: (§1)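 Single-concentration screen at 10 µM in contract radioligand binding assays. Records whether inhibition of specific radioligand binding stayed below 50%.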

Histamine H1 receptor = Histamine H1 receptor (Cavia porcellus, UniProt P31389); assay: Compound is evaluated for binding affinity towards Histamine H1 receptor using [3H]pyrilamine in guinea pig lung at 10 uM; procedure, shortened: as §1
[1] = target: Sigma non-opioid intracellular receptor 1 (Cavia porcellus) (UniProt Q60492); assay: Compound is evaluated for binding affinity towards Sigma receptor using [3H]pentazocine in guinea pig brain
Sequence of Sigma non-opioid intracellular receptor 1 (Cavia porcellus) (Q60492 whole entry, looked up): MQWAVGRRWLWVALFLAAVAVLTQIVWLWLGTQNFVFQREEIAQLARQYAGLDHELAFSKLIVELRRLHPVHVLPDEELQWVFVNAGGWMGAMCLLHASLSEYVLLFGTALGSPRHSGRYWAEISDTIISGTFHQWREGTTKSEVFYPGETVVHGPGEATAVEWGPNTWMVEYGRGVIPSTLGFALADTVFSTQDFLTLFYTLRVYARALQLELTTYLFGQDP

Sequence of Histamine H1 receptor (P31389 whole entry): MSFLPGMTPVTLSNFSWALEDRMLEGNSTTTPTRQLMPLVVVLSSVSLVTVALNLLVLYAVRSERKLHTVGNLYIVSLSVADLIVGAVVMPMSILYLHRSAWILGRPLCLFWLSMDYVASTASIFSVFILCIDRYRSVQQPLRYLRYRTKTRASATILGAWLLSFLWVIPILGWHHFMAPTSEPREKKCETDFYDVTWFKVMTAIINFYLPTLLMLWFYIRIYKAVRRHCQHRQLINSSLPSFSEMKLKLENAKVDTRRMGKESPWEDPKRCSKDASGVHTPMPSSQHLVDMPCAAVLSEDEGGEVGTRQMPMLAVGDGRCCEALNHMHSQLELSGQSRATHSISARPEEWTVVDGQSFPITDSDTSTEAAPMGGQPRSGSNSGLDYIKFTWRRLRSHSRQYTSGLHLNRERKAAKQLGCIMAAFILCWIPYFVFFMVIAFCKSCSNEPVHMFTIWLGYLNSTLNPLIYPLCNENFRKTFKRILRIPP
Sequence of D(3) dopamine receptor (P35462 as listed by the source): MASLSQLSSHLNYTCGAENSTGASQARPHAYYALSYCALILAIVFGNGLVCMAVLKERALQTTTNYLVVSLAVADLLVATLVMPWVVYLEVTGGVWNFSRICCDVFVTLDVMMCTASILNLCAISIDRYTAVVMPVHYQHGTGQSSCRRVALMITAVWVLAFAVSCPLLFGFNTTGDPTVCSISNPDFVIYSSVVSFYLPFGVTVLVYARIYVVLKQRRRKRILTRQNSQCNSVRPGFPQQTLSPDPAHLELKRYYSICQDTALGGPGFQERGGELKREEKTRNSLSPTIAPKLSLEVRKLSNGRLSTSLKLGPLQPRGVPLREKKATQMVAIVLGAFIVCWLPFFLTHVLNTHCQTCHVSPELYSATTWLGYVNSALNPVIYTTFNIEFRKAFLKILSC

Compound | Ki (D(3) dopamine receptor) [µM] | Ki (Histamine H1 receptor) [µM] | Ki [1] [µM]
COc1ccccc1N1CCN(C[C@H]2CN=C3c4ccccc4N=C(SC)N32)CC1 | > 10 | > 10 | 
COc1ccccc1N1CCN(CC2CN3C(=O)Nc4ccccc4C3=N2)CC1 (stereo not drawn) [2-[4-(2-Methoxy-phenyl)-piperazin-1-ylmethyl]-2,6-dihydro-3H-imidazo[1,2-c]quinazolin-5-one] |  |  | 4
COc1ccccc1N1CCN(CCn2c(=O)[nH]c3ccccc3c2=O)CC1 [3-{2-[4-(2-Methoxy-phenyl)-piperazin-1-yl]-ethyl}-1H-quinazoline-2,4-dione] |  |  | > 10

The next lines start with the values.

Ki (D(3) dopamine receptor) [µM] | Ki (Histamine H1 receptor) [µM] | Ki [1] [µM] | Compound
 |  | 0.743 | COc1ccccc1N1CCN(Cc2cn3c(=O)[nH]c4ccccc4c3n2)CC1 [2-[4-(2-Methoxy-phenyl)-piperazin-1-ylmethyl]-6H-imidazo[1,2-c]quinazolin-5-one]
 |  | 1.5 | Oc1nc2ccccc2c2ncc(CN3CCN(c4ccccc4Cl)CC3)n12 [3-[4-(2-Chloro-phenyl)-piperazin-1-ylmethyl]-6H-imidazo[1,2-c]quinazolin-5-one]
 |  | > 6.27 | COc1ccccc1N1CCN(CC2CN=C3c4ccccc4NC(=O)N32)CC1 (stereo not drawn) [3-[4-(2-Methoxy-phenyl)-piperazin-1-ylmethyl]-2,6-dihydro-3H-imidazo[1,2-c]quinazolin-5-one]
 |  | 6.52 | COc1ccccc1N1CCN(Cc2cnc3c4ccccc4nc(O)n23)CC1 [3-[4-(2-Methoxy-phenyl)-piperazin-1-ylmethyl]-6H-imidazo[1,2-c]quinazolin-5-one]
